Results: ChEMBL document CHEMBL1158680, “Chemical constituents and biological activities of the fruit of Zanthoxylum integrifoliolum” (1999)
Activity calls are given as the source filed them. No cut-off for these calls is given here.

How the values were obtained:
[1] = Antiplatelet activity against rabbit platelets assessed as inhibition of PAF-induced platelet aggregation at 20 ug/ml preincubated for 3 mins by turbidimetric method; format: functional, Oryctolagus cuniculus; parameters: scale not given: the % may be the effect or the level left
Summary of the method: (§1)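 Washed rabbit platelets were preincubated with test sample or 0.5% DMSO vehicle for 3 min at 37 °C. Inducers were thrombin 0.1 U/mL, arachidonic acid 100 μM, collagen 10 μg/mL or PAF 2 nM. Turbidimetric read-out took platelet suspension absorbance as 0% and platelet-free Tyrode's as 100% aggregation, measured at 6 min. Results are mean ± SEM with n per entry.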

[2] = Antiplatelet activity against rabbit platelets assessed as inhibition of PAF-induced platelet aggregation at 100 ug/ml preincubated for 3 mins by turbidimetric method; format: functional, Oryctolagus cuniculus; parameters: scale not given: the % may be the effect or the level left; summary of the method: as §1
Aorta [3] = experiment: Vasorelaxation activity in rat aorta assessed as inhibition of K+-induced contraction at 5 ug/ml preincubated for 15 mins relative to control; format: functional; parameters: scale not given: the % may be the effect or the level left
Summary of the method: (§2)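 Rat aorta was preincubated with test sample or 0.1% DMSO vehicle at 37 °C for 15 min. Contraction was then evoked with high K+ (80 mM) or norepinephrine (3 μM). Response is expressed as percent of control contraction, mean ± SEM, n = 3.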

Aorta [4] = experiment: Vasorelaxation activity in rat aorta assessed as inhibition of norepinephrine-induced phasic contraction at 50 ug/ml preincubated for 15 mins relative to control; format: functional; parameters: scale not given: the % may be the effect or the level left; summary of the method: as §2
[5] = Antiplatelet activity against rabbit platelets assessed as inhibition of PAF-induced platelet aggregation at 10 ug/ml preincubated for 3 mins by turbidimetric method; format: functional, Oryctolagus cuniculus; parameters: scale not given: the % may be the effect or the level left; summary of the method: as §1
[6] = Antiplatelet activity against rabbit platelets assessed as inhibition of arachidonic acid-induced platelet aggregation at 5 ug/ml preincubated for 3 mins by turbidimetric method; format: functional, Oryctolagus cuniculus; parameters: scale not given: the % may be the effect or the level left
Summary of the method: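 Washed rabbit platelet suspension preincubated with DMSO (0.5%, control) or sample at 37 °C for 3 min. Arachidonic acid (100 μM) then added. Turbidimetric read-out with platelet suspension as 0% and platelet-free Tyrode's solution as 100% aggregation. Percent aggregation read at 6 min. Means ± S.E.M. (n).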

[7] = Antiplatelet activity against rabbit platelets assessed as inhibition of PAF-induced platelet aggregation at 50 ug/ml preincubated for 3 mins by turbidimetric method; format: functional, Oryctolagus cuniculus; parameters: scale not given: the % may be the effect or the level left; summary of the method: as §1
[8] = Antiplatelet activity against rabbit platelets assessed as inhibition of arachidonic acid-induced platelet aggregation at 20 ug/ml preincubated for 3 mins by turbidimetric method; format: functional, Oryctolagus cuniculus; parameters: scale not given: the % may be the effect or the level left; summary of the method: as §1
Aorta [9] = experiment: Vasorelaxation activity in rat aorta assessed as inhibition of norepinephrine-induced tonic contraction at 50 ug/ml preincubated for 15 mins relative to control; format: functional; parameters: scale not given: the % may be the effect or the level left; summary of the method: as §2
[10] = Antiplatelet activity against rabbit platelets assessed as inhibition of thrombin-induced platelet aggregation at 100 ug/ml preincubated for 3 mins by turbidimetric method; format: functional, Oryctolagus cuniculus; parameters: scale not given: the % may be the effect or the level left; summary of the method: as §1
Aorta [11] = experiment: Vasorelaxation activity in rat aorta assessed as inhibition of norepinephrine-induced phasic contraction at 15 ug/ml preincubated for 15 mins relative to control; format: functional; parameters: scale not given: the % may be the effect or the level left; summary of the method: as §2
[12] = (§3) Antiplatelet activity against rabbit platelets assessed as inhibition of collagen-induced platelet aggregation at 100 ug/ml preincubated for 3 mins by turbidimetric method; format: functional, Oryctolagus cuniculus; parameters: scale not given: the % may be the effect or the level left; summary of the method: as §1
Aorta [13] = experiment: Vasorelaxation activity in rat aorta assessed as inhibition of K+-induced contraction at 50 ug/ml preincubated for 15 mins relative to control; format: functional; parameters: scale not given: the % may be the effect or the level left; summary of the method: as §2
Aorta [14] = experiment: Vasorelaxation activity in rat aorta assessed as inhibition of norepinephrine-induced tonic contraction at 15 ug/ml preincubated for 15 mins relative to control; format: functional; parameters: scale not given: the % may be the effect or the level left; summary of the method: as §2
[15] = Antiplatelet activity against rabbit platelets assessed as inhibition of arachidonic acid-induced platelet aggregation at 100 ug/ml preincubated for 3 mins by turbidimetric method; format: functional, Oryctolagus cuniculus; parameters: scale not given: the % may be the effect or the level left; summary of the method: as §1
Aorta [16] = experiment: Vasorelaxation activity in rat aorta assessed as inhibition of K+-induced contraction at 15 ug/ml preincubated for 15 mins relative to control; format: functional; parameters: scale not given: the % may be the effect or the level left; summary of the method: as §2
[17] = Antiplatelet activity against rabbit platelets assessed as inhibition of arachidonic acid-induced platelet aggregation at 10 ug/ml preincubated for 3 mins by turbidimetric method; format: functional, Oryctolagus cuniculus; parameters: scale not given: the % may be the effect or the level left; summary of the method: as §1
Aorta [18] = experiment: Vasorelaxation activity in rat aorta assessed as inhibition of K+-induced contraction at 100 ug/ml preincubated for 15 mins relative to control; format: functional; parameters: scale not given: the % may be the effect or the level left; summary of the method: as §2
Aorta [19] = experiment: Vasorelaxation activity in rat aorta assessed as inhibition of norepinephrine-induced tonic contraction at 100 ug/ml preincubated for 15 mins relative to control; format: functional; parameters: scale not given: the % may be the effect or the level left; summary of the method: as §2
Aorta [20] = experiment: Vasorelaxation activity in rat aorta assessed as inhibition of norepinephrine-induced phasic contraction at 100 ug/ml preincubated for 15 mins relative to control; format: functional; parameters: scale not given: the % may be the effect or the level left; summary of the method: as §2
[21] = Antiplatelet activity against rabbit platelets assessed as inhibition of arachidonic acid-induced platelet aggregation at 50 ug/ml preincubated for 3 mins by turbidimetric method; format: functional, Oryctolagus cuniculus; parameters: scale not given: the % may be the effect or the level left; summary of the method: as §1
Aorta [22] = experiment: Vasorelaxation activity in rat aorta assessed as inhibition of K+-induced contraction at 1 ug/ml preincubated for 15 mins relative to control; format: functional; parameters: scale not given: the % may be the effect or the level left
Summary of the method: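 Rat aorta preincubated with sample or DMSO (0.1%, control) at 37 °C for 15 min. Contraction then induced by high potassium (K+, 80 mM). Response expressed as percentage of control contraction, given as means ± S.E.M. (n = 3).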

Platelet [23] = experiment: (§4) Antiplatelet activity against rabbit platelets assessed as inhibition of collagen-induced platelet aggregation at 50 ug/ml preincubated for 3 mins by turbidimetric method; format: functional; details: Oryctolagus cuniculus; summary of the method: as §1
Platelet [24] = experiment: as §3; format: functional; details: Oryctolagus cuniculus; summary of the method: as §1
[25] = as §4; format: functional, Oryctolagus cuniculus; parameters: scale not given: the % may be the effect or the level left; summary of the method: as §1
[26] = Antiplatelet activity against rabbit platelets assessed as inhibition of thrombin-induced platelet aggregation at 50 ug/ml preincubated for 3 mins by turbidimetric method; format: functional, Oryctolagus cuniculus; parameters: scale not given: the % may be the effect or the level left; summary of the method: as §1

Compound | Activity [2] | Activity (Aorta [4]) | Activity [8] | Activity (Aorta [9]) | Activity [10] | Activity [12] | Activity (Aorta [13]) | Activity [15] | other results
COc1ccc(-c2oc3c(OC)c(OC)cc(OC(C)=O)c3c(=O)c2OC(C)=O)cc1 | 0% | 74.6% | 0% | 58.7% | 88.5% | 5.1% | 25.3% | 0% | Activity [1]: 71.2%; Activity (Aorta [3]): 84.8%; Activity [5]: 78%; Activity [6]: 51.1%; Activity [7]: 46.7%; Activity (Aorta [11]): 94.6%; Activity (Aorta [14]): 86.3%; Activity (Aorta [16]): 57.1%; Activity [17]: 29%
COc1ccc(-c2oc3c(OC)c(OC)cc(O)c3c(=O)c2O)cc1 [TAMBULIN] | 78.6% | – | – | – | 81.1% | 64.9% | – | 73.3% | Activity (Aorta [18]): 104.7%; Activity (Aorta [19]): 98.6%; Activity (Aorta [20]): 100.2%
O=c1ccc2nccc3c4ccccc4n1c23 [CANTHIN-6-ONE] | 36.4% | – | – | – | 85.3% | 7.9% | – | 4.2% | Activity [21]: 57.3%
COC(=O)C1=C(C)NC(C)=C(C(=O)OC)C1c1ccccc1[N+](=O)[O-] [NIFEDIPINE] | – | – | – | – | – | – | – | – | Activity (Aorta [22]): 0%
COc1ccc2c(c1OC)CN1CCc3cc4c(cc3[C@@H]1C2)OCO4 [CANADINE] | 54.7% | 11.2% | – | 25.6% | 91.2% | 76.4% | 13.6% | 45.8% | Activity (Aorta [3]): 82.8%; Activity (Aorta [11]): 79.1%; Activity (Aorta [14]): 70%; Activity (Aorta [16]): 49.8%
CC(=O)[C@H]1CC[C@H]2[C@@H]3CC=C4C[C@@H](O)CC[C@]4(C)[C@H]3CC[C@]12C [PREGNENOLONE] | 77% | 114.1% | – | 102.6% | 91.8% | 84.7% | 93.6% | 86.5% | –
CCCCCCCCCCCC(C)=O [2-TRIDECANONE] | – | – | 63.5% | – | – | – | – | – | Activity (Platelet [23]): inactive; Activity (Platelet [24]): inactive
CC(=O)Oc1ccccc1C(=O)O [ASPIRIN] | – | – | 42.7% | – | – | – | – | – | Activity [25]: 87.1%; Activity [7]: 90.1%; Activity [21]: 0%; Activity [17]: 90.2%; Activity [26]: 92.1%
